Published values of several laboratories.
Compare with care: the assays were run in different laboratories.

| Structure (SMILES) | test system | conditions | Cmax |
| --- | --- | --- | --- |
| CCOC(=O)c1c(NC(=O)CNC(C)C)sc2c1CCCCC2 | male mouse, brain | intraperitoneal, 100 mg/kg, single dose | 15800 ng/g |
| O=C1CCC(N2Cc3c(ccc4c3OCC43CCN(Cc4ccccc4)CC3)C2=O)C(=O)N1 (centres unmarked) | male CD-1 mouse, plasma | intravenous, 1 mg/kg | 299 ng/mL |
| N=C(N)NCCC[C@H](NC(=O)[C@H](Cc1ccccc1)NC(=O)[C@H](CCC(N)=O)NC(=O)OCc1ccccc1)C(=O)c1nccs1 | female C57BL/6 mouse, plasma | intravenous, 5 mg/kg | 3460 ng/mL |
| CC(C)=CCC[C@](C)(O[C@@H]1O[C@H](CO)[C@@H](O)[C@H](O)[C@H]1O)[C@H]1CC[C@]2(C)[C@@H]1[C@H](O)C[C@@H]1[C@@]3(C)CC[C@H](O)C(C)(C)[C@@H]3CC[C@]12C | mouse, plasma | oral, 10 mg/kg | 107 ng/mL |
| Cc1[nH]c(C)c(S(=O)(=O)Nc2ccc(S(F)(F)(F)(F)F)cc2)c1C(=O)N1CCC(F)(F)C1 | mouse, plasma | intraperitoneal, 40 mg/kg | 31 µM |
| C[C@@H](O)[C@@H]1NC(=O)CNC(=O)[C@H](Cc2c[nH]cn2)NC(=O)[C@H](Cc2c[nH]c3ccccc23)NC(=O)[C@H](CC(N)=O)NC(=O)CNC(=O)C[C@@H](C(=O)N[C@@H](Cc2c[nH]c3ccccc23)C(=O)N[C@@H](Cc2ccccc2)C(=O)N[C@@H](Cc2ccccc2)C(=O)N[C@@H](CC(N)=O)C(=O)N[C@@H](Cc2ccc(O)cc2)C(=O)N[C@@H](Cc2ccc(O)cc2)C(=O)N[C@@H](Cc2c[nH]c3ccccc23)C(=O)O)NC(=O)[C@@H]2CCCN2C(=O)[C@H](CO)NC1=O | mouse, plasma | intravenous, 3 mg/kg | 11400 ng/mL |
| CC(C)[C@]12O[C@H]1[C@@H]1O[C@]13[C@]1(O[C@H]1C[C@H]1C4=C(CC[C@@]13C)C(=O)OC4)[C@@H]2O | SCID mouse, plasma | intravenous, 0.6 mg/kg | 1290 ng/mL |
| COc1cc(C(=O)c2nc(-c3cccc4[nH]ccc34)c[nH]2)cc(OC)c1OC | male CD-1 mouse, plasma | intraperitoneal, 15 mg/kg | 1870 ng/mL |
